# From ChEMBL document CHEMBL2346641, “Discovery of disubstituted piperidines and homopiperidines as potent dual NK1 receptor antagonists-serotonin reuptake transporter inhibitors for the treatment of depression” (Bioorg Med Chem, 2013)
# Activity calls are given as the source filed them.
# How the values were obtained:
# [1] = Drug uptake in gerbil brain at 10 mg/kg, ip after 36 mins; format: ADME, organism-based; design: dose 10 mg/kg, route intraperitoneal; details: gerbillinae, read-out: Drug uptake
# Summary of the method: (§1)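 Gerbils given IP doses as a solution in 100% PEG-400. Brain and serum sampled 36 min post-injection, covering the time from dosing to the end of the behavioral test. Values are means (n = 3) with SD.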
# [2] = Ratio of drug level in brain to serum in gerbil at 10 mg/kg, ip after 36 mins; format: ADME, organism-based; design: dose 10 mg/kg, route intraperitoneal; details: gerbillinae
# Summary of the method: (§2)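 Gerbils given single IP dose in 100% PEG-400 (0.1–30 mg/kg); brain and serum sampled 36 min post-dose, matching the interval from dosing to end of forced swim test. Drug concentrations (nM) measured in each matrix and brain-to-serum ratio calculated; mean of n = 3 with SD.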
# [3] = Drug uptake in gerbil serum at 30 mg/kg, ip after 36 mins; format: ADME, organism-based; design: dose 30 mg/kg, route intraperitoneal; details: gerbillinae, read-out: Drug uptake; summary of the method: as §1
# [4] = target: T1, 5-hydroxytryptamine receptor 2C (Homo sapiens, UniProt P28335); test: Inhibition of 5HT2C receptor (unknown origin)
# T1 sequence (P28335 whole entry): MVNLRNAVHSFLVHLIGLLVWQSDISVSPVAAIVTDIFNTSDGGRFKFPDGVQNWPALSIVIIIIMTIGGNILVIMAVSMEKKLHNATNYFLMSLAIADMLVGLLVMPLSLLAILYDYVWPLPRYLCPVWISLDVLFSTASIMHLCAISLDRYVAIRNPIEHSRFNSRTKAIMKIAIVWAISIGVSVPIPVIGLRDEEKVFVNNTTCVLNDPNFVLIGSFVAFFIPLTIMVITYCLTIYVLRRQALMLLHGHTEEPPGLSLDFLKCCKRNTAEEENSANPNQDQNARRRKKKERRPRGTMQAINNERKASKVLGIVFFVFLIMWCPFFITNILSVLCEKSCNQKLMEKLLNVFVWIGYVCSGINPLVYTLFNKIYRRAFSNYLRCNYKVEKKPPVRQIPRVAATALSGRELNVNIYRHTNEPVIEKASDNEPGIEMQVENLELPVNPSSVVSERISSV
# Substance-K receptor = target: T2, Substance-K receptor (Homo sapiens, UniProt P21452); test: Inhibition of NK2 receptor (unknown origin)
# T2 sequence (P21452 whole entry): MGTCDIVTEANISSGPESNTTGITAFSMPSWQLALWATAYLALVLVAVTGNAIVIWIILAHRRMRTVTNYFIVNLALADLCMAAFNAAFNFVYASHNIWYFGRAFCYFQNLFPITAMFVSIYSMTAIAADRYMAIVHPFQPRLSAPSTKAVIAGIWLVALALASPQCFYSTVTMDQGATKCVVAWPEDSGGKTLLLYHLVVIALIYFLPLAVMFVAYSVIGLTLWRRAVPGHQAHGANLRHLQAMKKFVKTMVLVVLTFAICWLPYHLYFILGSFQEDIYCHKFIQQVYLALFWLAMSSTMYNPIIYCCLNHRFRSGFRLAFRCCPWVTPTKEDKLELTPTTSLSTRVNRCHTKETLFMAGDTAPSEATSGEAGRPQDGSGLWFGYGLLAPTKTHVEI
# [5] = Drug uptake in gerbil serum at 10 mg/kg, ip after 36 mins; format: ADME, organism-based; design: dose 10 mg/kg, route intraperitoneal; details: gerbillinae, read-out: Drug uptake; summary of the method: as §1
# [6] = Binding affinity to gerbil NK1 receptor; design: species or system Gerbillinae
# Gerbillinae [7] = test: Antidepressant activity in gerbil assessed as decrease in immobility time at 10 to 30 mg/kg, ip administered for 30 mins prior to testing measured for 6 mins by forced swimming test; format: functional, organism-based
# [8] = Drug uptake in gerbil serum at 0.1 mg/kg, ip after 36 mins; format: ADME, organism-based; design: dose 0.1 mg/kg, route intraperitoneal; details: gerbillinae, read-out: Drug uptake; summary of the method: as §1
# [9] = Drug uptake in gerbil serum at 1 mg/kg, ip after 36 mins; format: ADME, organism-based; design: dose 1 mg/kg, route intraperitoneal; details: gerbillinae, read-out: Drug uptake; summary of the method: as §1
# [10] = Drug uptake in gerbil brain at 3 mg/kg, ip after 36 mins; format: ADME, organism-based; design: dose 3 mg/kg, route intraperitoneal; details: gerbillinae, read-out: Drug uptake; summary of the method: as §1
# [11] = target: Sodium-dependent dopamine transporter (Homo sapiens, UniProt Q01959); test: Inhibition of DAT (unknown origin) at 10 uM
# Sodium-dependent dopamine transporter, sequence (Q01959 whole entry): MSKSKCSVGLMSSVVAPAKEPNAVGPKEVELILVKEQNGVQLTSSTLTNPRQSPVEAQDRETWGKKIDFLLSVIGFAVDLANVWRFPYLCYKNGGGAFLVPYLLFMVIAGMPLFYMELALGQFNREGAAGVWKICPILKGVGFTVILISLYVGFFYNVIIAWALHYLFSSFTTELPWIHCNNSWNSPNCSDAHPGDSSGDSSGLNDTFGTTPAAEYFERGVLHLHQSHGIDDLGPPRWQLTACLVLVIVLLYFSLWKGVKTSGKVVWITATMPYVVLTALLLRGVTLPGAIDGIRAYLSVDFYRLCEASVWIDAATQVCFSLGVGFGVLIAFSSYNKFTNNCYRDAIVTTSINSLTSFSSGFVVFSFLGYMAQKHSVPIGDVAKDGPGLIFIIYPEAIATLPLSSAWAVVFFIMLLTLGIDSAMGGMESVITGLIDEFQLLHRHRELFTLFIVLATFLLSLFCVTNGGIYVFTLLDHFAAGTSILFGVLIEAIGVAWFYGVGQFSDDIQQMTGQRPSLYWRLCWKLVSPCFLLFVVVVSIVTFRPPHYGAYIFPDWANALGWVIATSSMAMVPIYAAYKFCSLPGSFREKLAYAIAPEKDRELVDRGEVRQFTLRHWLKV
# Summary of the method: (§3)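 Screened at 10 µM in a commercial panel of over 70 receptors. Significance threshold set at ≥50% inhibition.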
# [12] = Drug uptake in gerbil brain at 30 mg/kg, ip after 36 mins; format: ADME, organism-based; design: dose 30 mg/kg, route intraperitoneal; details: gerbillinae, read-out: Drug uptake; summary of the method: as §1
# [13] = Drug uptake in gerbil brain at 1 mg/kg, ip after 36 mins; format: ADME, organism-based; design: dose 1 mg/kg, route intraperitoneal; details: gerbillinae, read-out: Drug uptake; summary of the method: as §1
# Gerbillinae [14] = test: Toxicity in gerbil assessed as behavioral change measuring spontaneous locomotor activity at 0.1 to 1 mg/kg, ip after 30 mins relative to vehicle-treated control; format: organism-based; design: dose 0.1-1 mg/kg, route intraperitoneal; details: in vivo, 0.5 h
# [15] = Drug uptake in gerbil serum at 0.3 mg/kg, ip after 36 mins; format: ADME, organism-based; design: dose 0.3 mg/kg, route intraperitoneal; details: gerbillinae, read-out: Drug uptake; summary of the method: as §1
# [16] = target: T3, Sodium-dependent noradrenaline transporter (Homo sapiens, UniProt P23975); test: Inhibition of NET (unknown origin)
# T3 sequence (P23975 whole entry): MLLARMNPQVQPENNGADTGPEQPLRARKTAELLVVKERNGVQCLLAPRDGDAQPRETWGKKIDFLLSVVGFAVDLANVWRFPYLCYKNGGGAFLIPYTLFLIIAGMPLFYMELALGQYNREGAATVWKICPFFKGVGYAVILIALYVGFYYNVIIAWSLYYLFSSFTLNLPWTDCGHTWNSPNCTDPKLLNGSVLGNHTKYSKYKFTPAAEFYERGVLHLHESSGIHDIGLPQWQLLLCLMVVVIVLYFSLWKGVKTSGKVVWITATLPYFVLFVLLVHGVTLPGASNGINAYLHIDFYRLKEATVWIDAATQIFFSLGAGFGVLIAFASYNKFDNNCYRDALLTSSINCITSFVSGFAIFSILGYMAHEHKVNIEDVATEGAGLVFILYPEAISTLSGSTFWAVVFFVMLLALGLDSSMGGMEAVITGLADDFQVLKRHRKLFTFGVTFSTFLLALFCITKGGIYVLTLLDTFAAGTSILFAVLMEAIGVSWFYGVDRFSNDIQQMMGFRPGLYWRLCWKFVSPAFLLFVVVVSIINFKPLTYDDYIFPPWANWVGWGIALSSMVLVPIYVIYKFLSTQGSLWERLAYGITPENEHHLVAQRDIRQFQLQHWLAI
# [17] = target: 5-hydroxytryptamine receptor 1B (Homo sapiens, UniProt P28222); test: Inhibition of 5HT1B receptor (unknown origin)
# 5-hydroxytryptamine receptor 1B, sequence (P28222 whole entry): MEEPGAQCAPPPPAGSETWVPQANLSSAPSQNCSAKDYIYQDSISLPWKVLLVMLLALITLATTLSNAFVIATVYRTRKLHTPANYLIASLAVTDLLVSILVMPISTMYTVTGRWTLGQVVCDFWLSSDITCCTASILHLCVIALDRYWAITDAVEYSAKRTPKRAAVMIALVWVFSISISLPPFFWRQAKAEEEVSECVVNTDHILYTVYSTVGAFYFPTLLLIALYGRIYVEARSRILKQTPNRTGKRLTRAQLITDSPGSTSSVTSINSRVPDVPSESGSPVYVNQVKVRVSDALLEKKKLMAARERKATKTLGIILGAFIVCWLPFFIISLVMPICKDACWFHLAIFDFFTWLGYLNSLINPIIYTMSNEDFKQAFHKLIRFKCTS
# Neuromedin-K receptor = target: T4, Neuromedin-K receptor (Homo sapiens, UniProt P29371); test: Inhibition of NK3 receptor (unknown origin)
# T4 sequence (P29371 whole entry): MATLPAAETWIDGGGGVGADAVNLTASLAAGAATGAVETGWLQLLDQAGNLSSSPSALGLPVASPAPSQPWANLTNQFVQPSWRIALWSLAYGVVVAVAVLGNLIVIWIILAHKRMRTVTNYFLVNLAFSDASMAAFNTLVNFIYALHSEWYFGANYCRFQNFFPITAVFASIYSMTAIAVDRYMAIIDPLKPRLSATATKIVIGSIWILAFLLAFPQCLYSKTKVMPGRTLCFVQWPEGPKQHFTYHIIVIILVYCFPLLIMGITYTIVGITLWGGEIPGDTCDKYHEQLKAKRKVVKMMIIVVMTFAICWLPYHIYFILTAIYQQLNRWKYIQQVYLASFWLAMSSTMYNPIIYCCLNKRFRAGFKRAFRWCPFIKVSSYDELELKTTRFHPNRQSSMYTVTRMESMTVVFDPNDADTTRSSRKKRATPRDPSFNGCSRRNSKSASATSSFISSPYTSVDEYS
# [18] = target: Sodium-dependent serotonin transporter (Homo sapiens, UniProt P31645); format: cell-based, HEK293
# Sodium-dependent serotonin transporter, sequence (P31645 whole entry): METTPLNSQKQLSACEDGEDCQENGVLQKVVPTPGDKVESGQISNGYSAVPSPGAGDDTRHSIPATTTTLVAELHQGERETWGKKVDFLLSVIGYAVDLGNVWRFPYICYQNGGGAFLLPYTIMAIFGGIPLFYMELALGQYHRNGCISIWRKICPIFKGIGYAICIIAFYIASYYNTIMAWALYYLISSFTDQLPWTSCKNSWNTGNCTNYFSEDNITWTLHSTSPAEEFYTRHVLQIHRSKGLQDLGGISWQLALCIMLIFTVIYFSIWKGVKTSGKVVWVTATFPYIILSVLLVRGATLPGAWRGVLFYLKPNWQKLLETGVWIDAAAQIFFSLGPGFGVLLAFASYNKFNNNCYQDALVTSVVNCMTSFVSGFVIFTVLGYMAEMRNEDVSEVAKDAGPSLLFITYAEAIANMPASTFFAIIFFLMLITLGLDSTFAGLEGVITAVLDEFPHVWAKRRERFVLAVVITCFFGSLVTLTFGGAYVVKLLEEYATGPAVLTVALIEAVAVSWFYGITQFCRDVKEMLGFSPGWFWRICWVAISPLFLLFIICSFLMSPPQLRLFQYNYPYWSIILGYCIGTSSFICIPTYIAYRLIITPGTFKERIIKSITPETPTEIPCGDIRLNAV
# [19] = Ratio of drug level in brain to serum in gerbil at 30 mg/kg, ip after 36 mins; format: ADME, organism-based; design: dose 30 mg/kg, route intraperitoneal; details: gerbillinae; summary of the method: as §2
# [20] = target: T5, 5-hydroxytryptamine receptor 2B (Homo sapiens, UniProt P41595); test: Inhibition of 5HT2B receptor (unknown origin)
# T5 sequence (P41595 whole entry): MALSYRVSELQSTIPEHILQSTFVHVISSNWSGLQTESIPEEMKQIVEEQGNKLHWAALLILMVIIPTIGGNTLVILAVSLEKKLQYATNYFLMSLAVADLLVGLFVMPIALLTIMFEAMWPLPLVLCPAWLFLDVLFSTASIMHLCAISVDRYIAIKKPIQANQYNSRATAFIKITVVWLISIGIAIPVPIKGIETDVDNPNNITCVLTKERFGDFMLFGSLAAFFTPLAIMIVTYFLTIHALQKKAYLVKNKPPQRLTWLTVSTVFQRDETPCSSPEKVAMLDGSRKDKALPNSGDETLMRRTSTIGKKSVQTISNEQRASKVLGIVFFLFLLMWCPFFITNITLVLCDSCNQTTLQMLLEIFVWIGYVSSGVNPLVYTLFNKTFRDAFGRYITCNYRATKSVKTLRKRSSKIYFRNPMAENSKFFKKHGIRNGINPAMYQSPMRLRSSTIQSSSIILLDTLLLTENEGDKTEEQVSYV
# [21] = target: T3, Sodium-dependent noradrenaline transporter; test: Inhibition of NET (unknown origin) at 10 uM; summary of the method: as §3
# [22] = Drug uptake in gerbil brain at 0.3 mg/kg, ip after 36 mins; format: ADME, organism-based; design: dose 0.3 mg/kg, route intraperitoneal; details: gerbillinae, read-out: Drug uptake; summary of the method: as §1
# [23] = Ratio of drug level in brain to serum in gerbil at 0.3 mg/kg, ip after 36 mins; format: ADME, organism-based; design: dose 0.3 mg/kg, route intraperitoneal; details: gerbillinae; summary of the method: as §2
# [24] = target: Histamine H1 receptor (Homo sapiens) (UniProt P35367); test: Inhibition of histamine H1 receptor (unknown origin) at 10 uM; summary of the method: as §3
# Histamine H1 receptor (Homo sapiens), sequence (P35367 whole entry): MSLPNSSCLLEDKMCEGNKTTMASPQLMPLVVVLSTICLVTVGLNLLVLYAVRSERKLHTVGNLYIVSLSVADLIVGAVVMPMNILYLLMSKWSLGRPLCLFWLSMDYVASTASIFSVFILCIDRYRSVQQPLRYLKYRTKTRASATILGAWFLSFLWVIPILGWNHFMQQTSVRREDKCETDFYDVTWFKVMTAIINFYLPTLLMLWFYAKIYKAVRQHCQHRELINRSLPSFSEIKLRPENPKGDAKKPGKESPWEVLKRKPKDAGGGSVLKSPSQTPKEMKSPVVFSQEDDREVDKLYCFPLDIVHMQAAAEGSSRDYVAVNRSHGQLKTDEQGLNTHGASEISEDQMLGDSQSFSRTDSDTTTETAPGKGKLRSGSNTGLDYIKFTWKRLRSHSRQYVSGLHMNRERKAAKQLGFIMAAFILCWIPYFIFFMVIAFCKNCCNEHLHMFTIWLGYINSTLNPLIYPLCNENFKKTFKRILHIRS
# [25] = target: 5-hydroxytryptamine receptor 2A (Homo sapiens, UniProt P28223); test: Inhibition of 5HT2A receptor (unknown origin)
# 5-hydroxytryptamine receptor 2A, sequence (P28223 whole entry): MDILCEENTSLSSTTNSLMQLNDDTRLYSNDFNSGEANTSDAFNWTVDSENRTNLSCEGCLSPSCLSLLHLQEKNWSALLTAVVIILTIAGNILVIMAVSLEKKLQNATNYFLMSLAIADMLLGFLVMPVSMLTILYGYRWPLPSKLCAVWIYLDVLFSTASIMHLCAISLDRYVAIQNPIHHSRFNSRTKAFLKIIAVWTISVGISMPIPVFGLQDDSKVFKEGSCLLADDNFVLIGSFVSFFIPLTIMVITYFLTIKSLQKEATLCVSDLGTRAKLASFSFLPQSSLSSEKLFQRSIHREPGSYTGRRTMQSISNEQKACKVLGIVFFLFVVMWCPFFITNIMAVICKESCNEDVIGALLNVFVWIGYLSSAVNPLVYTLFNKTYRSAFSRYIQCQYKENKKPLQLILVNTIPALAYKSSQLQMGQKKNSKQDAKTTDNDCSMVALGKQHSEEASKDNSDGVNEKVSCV
# [26] = target: T5, 5-hydroxytryptamine receptor 2B; details: 10 uM
# Gerbillinae [27] = test: Antidepressant activity in gerbil assessed as decrease in immobility time at 0.3 to 3 mg/kg, ip administered for 30 mins prior to testing measured for 6 mins by forced swimming test; format: functional, organism-based
smiles,measurement,setting,value
FC(F)(F)c1cc(COCC2(c3ccccc3)CCNCC2)cc(C(F)(F)F)c1,concentration at 0.6 h,[1],4300 nM
same,Kp at 0.6 h,[2],5.2
same,concentration at 0.6 h,[3],2300 nM
same,IC50,[4],> 1 µM
same,IC50,Substance-K receptor,> 1 µM
same,concentration at 0.6 h,[5],730 nM
same,IC50,[6],0.002 µM
same,Activity,Gerbillinae [7],inactive
same,concentration at 0.6 h,[8],3.6 nM
same,concentration at 0.6 h,[9],35 nM
same,concentration at 0.6 h,[10],880 nM
same,inhibition,[11],Active
same,concentration at 0.6 h,[12],7300 nM
same,concentration at 0.6 h,[13],150 nM
same,Activity,Gerbillinae [14],Non-toxic
same,concentration at 0.6 h,[15],12 nM
same,IC50,[16],> 1 µM
same,IC50,[17],> 1 µM
same,IC50,Neuromedin-K receptor,> 1 µM
same,IC50,[18],0.001 µM
same,Kp at 0.6 h,[19],2.3
same,IC50,[20],> 1 µM
same,inhibition,[21],Active
same,concentration at 0.6 h,[22],44 nM
same,Kp at 0.6 h,[23],3.2
same,inhibition,[24],Active
same,IC50,[25],> 1 µM
same,inhibition,[26],Active
same,Activity,Gerbillinae [27],Active
